# Assay results gathered from unrelated publications.
# ABCG2: Broad substrate specificity ATP-binding cassette transporter ABCG2 (ABCG2, Homo sapiens, UniProt Q9UNQ0)
SMILES,target or system,assay,test system,conditions,quantity,result
Cc1noc(C)c1Cn1cc(N2C(=O)CN(Cc3cccc(O)c3)C2=O)cn1,,,"male Sprague-Dawley rat, plasma","oral, 100 mg/kg, 15 min",concentration,26.7 ng/mL
O=C(O)CSc1nnc(Br)n1-c1ccc(C2CC2)c2ccccc12,ABCG2,"transporter uptake, inhibitor",Caco-2,"30 µM, 2 h",inhibition,27%
C=CC1(C)CC(OC(=O)CSc2nc3ccccc3s2)C2(C)C(C)CCC3(CCC(=O)C32)C(C)C1O (stereo not shown),K562,cell growth or viability,,,IC50,38.2 µM
C[C@H](C(=O)N1Cc2c(-c3ccc(C(=O)N4CCCc5ccccc54)cc3)cnn2C[C@H]1C)c1ccccc1,ABCG2,,"dog, MDCK-MDR1",,Papp B→A,8.4 ×10⁻⁶ cm/s
C/N=C(/NC)c1ccc(NC(=O)/C=C/c2ccc(/C=C/C(=O)Nc3ccc(/C(=N\C)NC)cc3)cc2)cc1,K562,cell growth or viability,,,IC50,4.31 µM
C/C(O)=C(\C#N)C(=O)Nc1ccc(C(F)(F)F)cc1,ABCG2,,Caco-2,"1 µM, 2 h, pH 7.4",Papp B→A,33.4 ×10⁻⁶ cm/s
CCc1cc(-c2noc(-c3cc(OC)nc(C4CCCC4)c3)n2)cc(C)c1OC[C@@H](O)CO,,,"Wistar rat, plasma","oral, 1 mg/kg, 3 h, single dose",concentration,62.7 ng/mL
COc1ccc2c(=O)n(C)c(-c3ccccc3)nc2c1,,,"male Sprague-Dawley rat, lung","oral, 30 mg/kg, 15 min, single dose",concentration,15.3 ng/g
CCOC(=O)[C@@]12C[C@@H]1[C@@H](n1ccc3c(NC)nc(C#Cc4ccc(Cl)s4)nc31)[C@H](O)[C@@H]2O,,,"male Sprague-Dawley rat, plasma","oral, 3 mg/kg, 8 h",concentration,3.68 ng/mL
Nc1ccc(S(=O)(=O)NC(=O)/C=C\c2ccccc2Cl)cc1,K562,cell growth or viability,,,IC50,> 200 µM
COc1cccc(-c2n[nH]c(SCc3ccccn3)n2)c1OC,,,"female Sprague-Dawley rat, plasma","intravenous, 1 mg/kg, 8 h, single dose",concentration,24.7 ng/mL
CCCN/C(=N/C)c1ccc(NC(=O)c2ccc(C(=O)Nc3ccc(/C(=N\C)NCCC)cc3)cc2)cc1,K562,cell growth or viability,,,IC50,10.1 µM
C[C@@H]1Cn2ncc(-c3ccc(C(=O)N4CCCc5ccccc54)cc3)c2CN1C(=O)Cc1ccccc1,ABCG2,,"dog, MDCK-MDR1",,Papp B→A,16 ×10⁻⁶ cm/s
CSc1nc2nnnc(O)c2s1,K562,cell growth or viability,,,IC50,> 640 µM
"CO[C@H](C(=O)N1Cc2c(-c3ccc(C(=O)N4CCCc5ccccc54)cn3)cnn2C[C@H]1C(C)C)c1cnn(C)c1 (single isomer, unassigned)",ABCG2,,"dog, MDCK-MDR1",,Papp B→A,30.6 ×10⁻⁶ cm/s
COc1ccc2c(c1)CCc1c(C(=O)NCCc3nc4cc(C)ccc4[nH]3)n[nH]c1-2,K562,cell growth or viability,,,IC50,< 1.32 µM
COc1cc(Nc2ncc(F)c(Nc3ccc4c(n3)NC(=O)C(C)(C)O4)n2)cc(OC)c1OC,ABCG2,"transporter uptake, inhibitor",,cell membranes,Ki,0.065 µM
"CO[C@@H](C(=O)N1Cc2c(-c3ccc(C(=O)N4CCCc5ccccc54)cc3)cnn2C[C@H]1C(C)C)c1cnn(C)c1 (single isomer, unassigned)",ABCG2,,"dog, MDCK-MDR1",,Papp B→A,33.7 ×10⁻⁶ cm/s
CCc1cc(C(=O)NC)c2nccc(N3CCc4c(cc(Cn5ccnc5)cc4-c4cn(C)nc4C(F)(F)F)C3=O)c2c1,,,"male Sprague-Dawley rat, plasma","intravenous, 3 mg/kg",half-life,48 min
